Source: ChEMBL document CHEMBL3393034, “Discovery of piperidine ethers as selective orexin receptor antagonists (SORAs) inspired by filorexant” (Bioorg Med Chem Lett, 2015)
pIC50, pKi: −log10 of the molar value. Values after ≈ are worked out from the molar mass of the structure shown. Active and inactive are the calls of the source. The rule behind the calls is not given here.

Columns and labels:
Orexin receptor type 2 [1] = biological target: T1, Orexin receptor type 2 (Homo sapiens, UniProt O43614); test: Antagonist activity at human OX2R by radioligand displacement assay
T1 sequence (O43614 whole entry): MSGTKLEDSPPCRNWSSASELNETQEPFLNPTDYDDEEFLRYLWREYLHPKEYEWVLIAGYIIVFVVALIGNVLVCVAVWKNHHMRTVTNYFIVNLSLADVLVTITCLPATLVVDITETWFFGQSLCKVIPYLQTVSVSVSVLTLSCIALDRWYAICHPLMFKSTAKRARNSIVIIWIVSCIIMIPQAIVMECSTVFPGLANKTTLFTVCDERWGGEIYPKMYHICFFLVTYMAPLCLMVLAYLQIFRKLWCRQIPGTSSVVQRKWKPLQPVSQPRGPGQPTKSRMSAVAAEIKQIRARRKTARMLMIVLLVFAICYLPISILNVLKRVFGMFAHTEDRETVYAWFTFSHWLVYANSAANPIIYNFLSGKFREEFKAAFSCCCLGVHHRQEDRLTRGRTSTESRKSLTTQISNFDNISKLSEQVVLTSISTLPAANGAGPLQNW
How it was run: (§1)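 Radioligand-displacement binding assay at the human orexin receptor; affinity expressed as Ki; data for racemates unless otherwise noted.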

Homo sapiens = species: Homo sapiens; test: Selectivity ratio of Ki for human OX1R to Ki for human OX2R
How it was run: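 Selectivity index for OX2R over OX1R, calculated from radioligand-displacement binding Ki values at the two human receptors.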

[2] = biological target: T2, Orexin/Hypocretin receptor type 1 (Homo sapiens, UniProt O43613); test: Antagonist activity at human OX1R by radioligand displacement assay; how it was run: as §1
T2 sequence (O43613 whole entry): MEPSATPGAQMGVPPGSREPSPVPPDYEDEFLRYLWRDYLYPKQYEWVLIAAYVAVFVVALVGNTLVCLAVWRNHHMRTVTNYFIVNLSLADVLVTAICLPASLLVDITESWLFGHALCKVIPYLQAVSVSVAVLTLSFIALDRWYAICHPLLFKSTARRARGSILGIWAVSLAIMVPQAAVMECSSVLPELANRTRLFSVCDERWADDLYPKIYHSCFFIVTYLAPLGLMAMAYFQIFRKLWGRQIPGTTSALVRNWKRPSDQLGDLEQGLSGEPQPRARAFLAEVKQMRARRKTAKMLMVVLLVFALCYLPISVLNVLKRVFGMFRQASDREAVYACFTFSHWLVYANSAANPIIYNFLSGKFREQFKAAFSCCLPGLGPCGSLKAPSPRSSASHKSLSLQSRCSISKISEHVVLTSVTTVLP

[3] = Clearance in beagle dog at 0.125 mg/kg, iv; type: ADME, organism-based, Canis lupus familiaris; design: dose 0.125 mg/kg, route intravenous; conditions: in vivo
How it was run: (§2)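 Beagle dogs were dosed intravenously at 0.125 mg/kg and orally at 3 mg/kg. Readouts were clearance (mL/min/kg), terminal half-life, and oral AUC (µM•h), Cmax (µM), Tmax (h) and bioavailability (%).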

[4] = Plasma protein binding in human; type: ADME, cell-free; conditions: read-out: PPB (converted)
[5] = Half life in Sprague-Dawley rat at 2 mg/kg, iv; type: ADME, organism-based; design: dose 2 mg/kg, route intravenous; conditions: in vivo
How it was run: (§3)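 Sprague–Dawley rats were dosed intravenously at 2 mg/kg and orally at 10 mg/kg. Readouts were clearance (mL/min/kg), terminal half-life, plasma AUC (µM•h) and oral bioavailability (%).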

[6] = Lipophilicity, log D of the compound by HPLC analysis; type: physicochemical
[7] = Fraction unbound in rat plasma; type: ADME, cell-free
[8] = Tmax in Sprague-Dawley rat at 30 mg/kg, po; conditions: in vivo
[9] = Tmax in beagle dog at 3 mg/kg, po; type: ADME, organism-based, Canis lupus familiaris; design: dose 3 mg/kg, route oral; conditions: in vivo; how it was run: as §2
[10] = Clearance in Sprague-Dawley rat at 2 mg/kg, iv; type: ADME, organism-based; design: dose 2 mg/kg, route intravenous; conditions: in vivo; how it was run: as §3
[11] = Cmax in Sprague-Dawley rat at 30 mg/kg, po; conditions: in vivo
[12] = AUC in Sprague-Dawley rat at 30 mg/kg, po; conditions: plasma
[13] = Aqueous solubility of the compound at pH 7; type: physicochemical; conditions: aqueous medium
Rattus norvegicus [14] = test: Effect on sleep-wake cycle in rat assessed as increase in delta sleep at 30 mg/kg, po after 30 mins relative to vehicle-treated control; type: functional, organism-based; design: dose 30 mg/kg
How it was run: (§4)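 EEG-telemetry in rats, 30 mg/kg oral versus vehicle (20% vitamin E TPGS). Dosing was at 09:00 in the active phase (ZT 17:00, 7 h before lights on), recorded from 30 min pre-dose to 2 h post-dose. Active wake, light, delta and REM sleep were scored as means in 10-min bins. Balanced crossover over 3 consecutive days, N=6.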

Rattus norvegicus [15] = test: Effect on sleep-wake cycle in rat assessed as increase in REM sleep at 30 mg/kg, po after 30 mins relative to vehicle-treated control; type: functional, organism-based; design: dose 30 mg/kg; how it was run: as §4
[16] = Cmax in beagle dog at 3 mg/kg, po; type: ADME, organism-based, Canis lupus familiaris; design: dose 3 mg/kg, route oral; conditions: in vivo; how it was run: as §2
[17] = Plasma concentration in rat at 30 mg/kg, po after 30 mins; type: ADME, organism-based; design: dose 30 mg/kg, route oral
How it was run: (§5)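 Rats received a single 30 mg/kg oral dose. Receptor occupancy, plasma level and CSF level were determined at t = 30 min.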

[18] = biological target: T2, Orexin/Hypocretin receptor type 1; test: Antagonist activity at human OX1R by FLIPR assay
How it was run: (§6)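 Functional FLIPR readout in CHO cells engineered to overexpress the human orexin receptor; antagonism expressed as IC50.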

[19] = Fraction unbound in human plasma; type: ADME, cell-free
[20] = AUC in beagle dog at 3 mg/kg, po; type: ADME, organism-based, Canis lupus familiaris; design: dose 3 mg/kg, route oral; conditions: plasma; how it was run: as §2
Rattus norvegicus [21] = test: Effect on sleep-wake cycle in rat assessed as change in active wake at 30 mg/kg, po after 30 mins relative to vehicle-treated control; type: functional, organism-based; design: dose 30 mg/kg; how it was run: as §4
Rattus norvegicus [22] = test: Ex vivo receptor occupancy of OX2R in rat at 30 mg/kg, po after 30 mins; type: functional; how it was run: as §5
[23] = Oral bioavailability in Sprague-Dawley rat at 30 mg/kg; conditions: in vivo
[24] = AUC in Sprague-Dawley rat at 10 mg/kg, po; type: ADME, organism-based; design: dose 10 mg/kg, route oral; conditions: plasma; how it was run: as §3
P-gp = test: Binding affinity to human P-gp assessed as apparent passive permeability; type: ADME; conditions: not told
[25] = Plasma protein binding in rat; type: ADME, cell-free; conditions: read-out: PPB (converted)
[26] = Drug uptake in rat CSF at 30 mg/kg, po after 30 mins; type: ADME, organism-based; design: dose 30 mg/kg, route oral; conditions: cerebrospinal fluid, read-out: Drug uptake; how it was run: as §5
[27] = Aqueous solubility of the compound at pH 2; type: physicochemical; conditions: aqueous medium
[28] = Half life in beagle dog at 0.125 mg/kg, iv; type: ADME, organism-based, Canis lupus familiaris; design: dose 0.125 mg/kg, route intravenous; conditions: in vivo; how it was run: as §2
[29] = Oral bioavailability in Sprague-Dawley rat at 10 mg/kg; type: ADME, organism-based; conditions: in vivo; how it was run: as §3
[30] = Oral bioavailability in beagle dog at 3 mg/kg; type: ADME, organism-based, Canis lupus familiaris; conditions: in vivo; how it was run: as §2
Orexin receptor type 2 [31] = biological target: T1, Orexin receptor type 2; test: Antagonist activity at human OX2R by FLIPR assay; how it was run: as §6

CC1CCC(Oc2cccc3ccncc23)CN1C(=O)c1ccccc1-n1nccn1 (racemic)
pKi (Orexin receptor type 2 [1]): 8.03 | Ratio Ki (Homo sapiens): 97 | pKi [2]: 6.05

Cc1cc(OC2CCC(C)N(C(=O)c3ccccc3-n3nccn3)C2)c2ccccc2n1 (racemic)
pKi (Orexin receptor type 2 [1]): 7.54 | Ratio Ki (Homo sapiens): 125 | pKi [2]: 5.44

CC1CCC(Oc2ccnc3ccc(Br)cc23)CN1C(=O)c1ccccc1-n1nccn1 (racemic)
pKi (Orexin receptor type 2 [1]): 8.28 | Ratio Ki (Homo sapiens): 90 | pKi [2]: 6.33

CC1CCC(Oc2ccnc3ccccc23)CN1C(=O)c1ccccc1-n1nccn1 (racemic)
pKi (Orexin receptor type 2 [1]): 8.17 | Ratio Ki (Homo sapiens): 397 | pKi [2]: 5.57

C[C@@H]1CC[C@@H](Oc2ccnc3c(F)cccc23)CN1C(=O)c1ccccc1-c1ncccn1
pKi (Orexin receptor type 2 [1]): 9.10 | Ratio Ki (Homo sapiens): 1500 | pKi [2]: 5.92

CC1CCC(Oc2cccc3cnccc23)CN1C(=O)c1ccccc1-n1nccn1 (racemic)
pKi (Orexin receptor type 2 [1]): 8.12 | Ratio Ki (Homo sapiens): 55 | pKi [2]: 6.38

C[C@@H]1CC[C@@H](Oc2ccnc3c(F)cccc23)CN1C(=O)c1ccccc1-n1nccn1
clearance [3]: 6.2 mL/min/kg | pKi (Orexin receptor type 2 [1]): 9.22 | fraction unbound [4]: 0.029 | half-life [5]: 24 min | logD [6]: 2.35 | fraction unbound [7]: 0.03 | Tmax [8]: 30 min | Tmax [9]: 22.8 min | clearance [10]: 22.5 mL/min/kg | Cmax [11]: 15.7 µM | AUC [12]: 30.1 µM·h | solubility [13]: 161 µM (≈ 69.5 µg/mL) | Activity (Rattus norvegicus [14]): Active | Activity (Rattus norvegicus [15]): Active | Cmax [16]: 5.65 µM | concentration at 0.5 h [17]: 9.5 µM | pIC50 [18]: 5.41 | fraction unbound [19]: 0.03 | AUC [20]: 16 µM·h | Activity (Rattus norvegicus [21]): Active | Occ (Rattus norvegicus [22]): 72% | bioavailability [23]: 50% | AUC [24]: 3.9 µM·h | Papp (P-gp): 34 ×10⁻⁶ cm/s | fraction unbound [25]: 0.04 | concentration at 0.5 h [26]: 0.339 µM | solubility [27]: 182 µM (≈ 78.5 µg/mL) | half-life [28]: 42 min | bioavailability [29]: 19% | pKi [2]: 6.02 | bioavailability [30]: 60% | pIC50 (Orexin receptor type 2 [31]): 7.74

CC1CCC(Oc2c(Br)cnc3ccccc23)CN1C(=O)c1ccccc1-n1nccn1 (racemic)
pKi (Orexin receptor type 2 [1]): 6.74

Cc1ccc(-n2nccn2)c(C(=O)N2CCCC(Oc3ccc(F)c(C)c3)C2)c1 (stereo unspecified)
pKi (Orexin receptor type 2 [1]): 7.26 | Ratio Ki (Homo sapiens): 2 | pKi [2]: 6.97

Cc1ccc(-n2nccn2)c(C(=O)N2CCCC(COc3ccc(F)c(C)c3)C2)c1 (stereo unspecified)
pKi (Orexin receptor type 2 [1]): 8.05 | Ratio Ki (Homo sapiens): 0.6 | pKi [2]: 8.26

C[C@@H]1CC[C@@H](Oc2ccnc3c(F)cccc23)CN1C(=O)c1ccccc1N(C)C
pKi (Orexin receptor type 2 [1]): 6.43

Cc1ccc(-c2ncccn2)c(C(=O)N2C[C@H](COc3ccc(F)cn3)CC[C@H]2C)c1 [FILOREXANT]
pIC50 [18]: 7.80 | Ratio Ki (Homo sapiens): 9 | pKi [2]: 8.54 | pIC50 (Orexin receptor type 2 [31]): 7.77

C[C@@H]1CC[C@@H](Oc2nccc3ccccc23)CN1C(=O)c1ccccc1-n1nccn1 (relative stereo)
pKi (Orexin receptor type 2 [1]): 9.52

CC1CCC(Oc2cc(C(F)(F)F)nc3ccccc23)CN1C(=O)c1ccccc1-n1nccn1 (racemic)
pKi (Orexin receptor type 2 [1]): 6.83

Cc1ccc(-n2nccn2)c(C(=O)N2C[C@H](Oc3cccc4ccccc34)CC[C@H]2C)c1 (relative stereo)
pKi (Orexin receptor type 2 [1]): 9.00 | Ratio Ki (Homo sapiens): 13 | pKi [2]: 7.89

CC1CCC(Oc2ccnc3c(Br)cccc23)CN1C(=O)c1ccccc1-n1nccn1 (racemic)
pKi (Orexin receptor type 2 [1]): 8.59 | Ratio Ki (Homo sapiens): 423 | pKi [2]: 5.96

COc1cnc(O[C@@H]2CC[C@@H](C)N(C(=O)c3ccccc3-n3nccn3)C2)c2ccccc12
pKi (Orexin receptor type 2 [1]): 9.62 | pKi [2]: 9.39

CC1CCC(Oc2ccnc3c(Cl)cccc23)CN1C(=O)c1ccccc1-n1nccn1 (racemic)
pKi (Orexin receptor type 2 [1]): 9.05 | Ratio Ki (Homo sapiens): 567 | pKi [2]: 6.29

CC1CCC(Oc2ccnc3c(F)cccc23)CN1C(=O)c1ccccc1-n1nccn1 (racemic)
pKi (Orexin receptor type 2 [1]): 8.89 | pKi [2]: 6.04

C[C@@H]1CC[C@@H](Oc2ccnc3c(F)cccc23)CN1C(=O)c1ccccc1-c1cccnc1
pKi (Orexin receptor type 2 [1]): 7.20 | Ratio Ki (Homo sapiens): 302 | pKi [2]: 4.72

CC1CCC(Oc2cccc3cccnc23)CN1C(=O)c1ccccc1-n1nccn1 (racemic)
pKi (Orexin receptor type 2 [1]): 8.01 | Ratio Ki (Homo sapiens): 78 | pKi [2]: 6.12

CC1CCC(Oc2cccc3ncccc23)CN1C(=O)c1ccccc1-n1nccn1 (racemic)
pKi (Orexin receptor type 2 [1]): 8.29 | Ratio Ki (Homo sapiens): 202 | pKi [2]: 5.99

O=C(c1ccccc1-n1nccn1)N1CCC(F)(F)[C@@H](Oc2ccc3ccccc3n2)C1
pKi (Orexin receptor type 2 [1]): 6.28 | pKi [2]: 8.89

Cc1ccc(-n2nccn2)c(C(=O)N2CCCC(Oc3cccc4ccccc34)C2)c1 (stereo unspecified)
pKi (Orexin receptor type 2 [1]): 7.74 | Ratio Ki (Homo sapiens): 0.5 | pKi [2]: 8.05
